Shown are actives, neighbours in structure and some others; about 3.7% of the full set was active somewhere.
Kir21 block: inhibitors of mouse Kir2.1 inward-rectifier potassium channel | B-score at 10 µM | AID 1672 | 310,000 compounds, 0.85% hits | HEK293-Kir2.1, FluxOR thallium flux fluorescence; hits give low values;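 active means fluorescence ratio B-score at or below minus 3 SD of library scores, with starting-brightness B-score within 2 SD, cut at about -4.2 in these data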;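 further: channel flux triggered by added potassium and thallium sulfate stimulus; B-score of peak minus minimum fluorescence over baseline after thallium stimulus; more negative B-score means stronger Kir2.1 block with less thallium influx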
KCNK9 inh: inhibitors of human KCNK9 two-pore domain potassium channel. HEK293 KCNK9, FluxOR thallium flux fluorescence; hits give low values. B-score at 10 µM. Q9NPC2. 310,000 compounds, 1.2% hits;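 active means ratio B-score over 3 SD below the library mean, with starting fluorescence within 5 SD of its mean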;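 further: negative B-score means less thallium flux so channel inhibition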
Target sequence (Q9NPC2 whole entry, looked up, the tested form may be a part): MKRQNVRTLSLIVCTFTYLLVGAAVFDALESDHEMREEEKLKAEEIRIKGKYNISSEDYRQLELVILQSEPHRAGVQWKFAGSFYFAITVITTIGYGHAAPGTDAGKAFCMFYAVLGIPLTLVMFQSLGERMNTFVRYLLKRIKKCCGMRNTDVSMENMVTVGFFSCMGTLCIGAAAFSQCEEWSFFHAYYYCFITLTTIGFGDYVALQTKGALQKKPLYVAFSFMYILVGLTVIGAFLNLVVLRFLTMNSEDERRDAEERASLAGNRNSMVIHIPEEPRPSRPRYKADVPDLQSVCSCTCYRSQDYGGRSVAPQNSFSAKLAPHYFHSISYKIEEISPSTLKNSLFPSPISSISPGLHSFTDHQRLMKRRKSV
hERG protect: compounds protecting human hERG from proarrhythmic drug block; Q12809; CHO-hERG, FluxOR thallium flux, dofetilide IC70 present; activation (rescue from dofetilide block), less the hit threshold, % at 10 µM; 310,000 compounds, 0.51% hits; AID 1511;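 active means activation above the mean of controls blocked by dofetilide plus 5 SD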;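 further: thallium influx through hERG after potassium depolarization seen as dye fluorescence rise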
KCNK3 inh: human KCNK3 channel inhibition, primary screen; O14649; CHO-KCNK3 thallium flux, FluxOR fluorescence; hits give low values; B-score at 10 µM; 340,000 compounds, 0.84% hits; AID 602410;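 active means B-score under library mean minus 4 SD, starting fluorescence ratio at most library mean plus 5 SD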;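 further: more negative B-score means stronger inhibition of thallium flux through KCNK3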
KCNQ1 act: human KCNQ1 channel potentiation or activation | B-score at 10 µM | CHO-K1 KCNQ1, thallium flux FluxOR fluorescence; hits give high values | 310,000 compounds, 0.35% hits | AID 2648;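 active means fluorescence ratio B-score, a plate-corrected score, at least three library SD, with initial intensity B-score within 5 SD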
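System: CHO-K1 cells stably expressing KCNQ1 / Medium: assay buffer for compound exposure, DMSO matched across wells / Reagent: thallium- and potassium-containing depolarizing buffer / Compound: one concentration, matched DMSO / Incubation: 20 min compound pretreatment at room temperature / Measured by: kinetic FluxOR fluorescence, 10 s baseline plus 110 s post-stimulus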
KCNQ1 block: human KCNQ1 channel inhibition | CHO-K1 KCNQ1, FluxOR thallium flux fluorescence; hits give high values | B-score at 10 µM | 310,000 compounds, 1.3% hits | AID 2642;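 active means compounds whose thallium flux B-score, printed positive for inhibition, exceeds three library SD while starting fluorescence stays within three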;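 further: channel opened by potassium depolarization with thallium stimulus after 20 min compound exposure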
KCNK3 confirm: confirmation of human KCNK3 two-pore domain potassium channel inhibitors; AID 651638; CHO-KCNK3 thallium flux, FluxOR fluorescence; 0% buffer, 100% carvedilol maximal block; 2,400 compounds, 99% hits; ratio percent of control, % at 10 µM; shares compounds with KCNK3 inh;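 active means ratio percent of control, averaged over triplicates, above buffer control mean plus 5 SD, cut at about 64% in these data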;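 further: ratio is the fluorescence rise from min to max over baseline after thallium stimulus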
KCNK3 noninduced: KCNK3 inhibitor counter-screen hit in non-induced cells | shares compounds with KCNK3 inh | non-induced KCNK3 parental cells, FluxOR thallium flux; hits give low values | thallium flux ratio (lower = more inhibition) at 10 µM | 2,400 compounds, 40% hits | AID 651747;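 active means thallium flux ratio, averaged over three wells, more than 5 SD below the buffer control mean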;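 further: host cells are CHO cells without KCNK3 induction; ratio is peak minus trough fluorescence over baseline then normalized to buffer controls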
The depositor's hits bear a star; i = inactive; . = no result shown.

SMILES	Kir21 block	KCNK9 inh	hERG protect	KCNK3 inh	KCNQ1 act	KCNQ1 block	KCNK3 confirm	KCNK3 noninduced
COC(=O)C1CCN(c2nc3ccccc3nc2C(C#N)C(=O)OCC(C)C)CC1 (stereo not given)	0.5	-6.84*	-7.4	i	i	i	117.3*	0.154*
N#Cc1nc(COc2ccccc2F)oc1NCCc1ccccc1	0.84	i	-7.8	-10.2*	i	i	101.7*	i
COC(=O)c1ccc(C(=O)OC)c(NC(=O)CCC(=O)O)c1	0.63	i	-9.9	i	i	i	.	.
COc1nc2ccccc2nc1N1CCN(Cc2ccc3c(c2)OCO3)CC1	-0.04	i	-14.4	i	i	i	.	.
CCc1cc(CN2CCOCC2)c(NC(=O)c2ccccc2)s1	1.17	i	-12.7	-9.27*	i	i	102.0*	i
Oc1ccc(Cl)cc1C1=NNC(c2cc(Br)cc3c2OCOC3)C1 (stereo not given)	1.64	i	-3.2	-8.78*	i	i	96.0*	i
CC1(C)Cc2cccc(C(=O)NCc3ccco3)c2O1	0.05	i	-8.2	-11.3*	i	i	105.3*	i
O=C(O)CCCCCN1C(=O)/C(=C/c2cn(-c3ccccc3)nc2-c2cccs2)SC1=S	.	.	.	i	.	.	.	.
CCc1ccc(C(c2ccc(CC)cc2)C(Cl)Cl)cc1	.	.	.	i	.	.	.	.
Cc1c(C(=O)N2CCN(c3ccc(C(F)(F)F)cn3)CC2)oc2ccccc12	-0.38	i	-7.3	-11.5*	i	i	135.3*	0.148*
COCCN(CC(=O)Nc1cccc(C)c1C)C(=O)CN1C(=O)NC2(CCCCC2)C1=O	.	.	.	i	.	.	.	.
Clc1ccc(Cl)c2sc(N3CCCC3)nc12	-1.06	i	-8.8	i	i	i	.	.
OCCN(CCO)c1cc2c3ccccc3ccc2c2ccccc12	.	.	.	i	.	.	.	.
CCCn1c(=O)c(C(=O)NCc2ccncc2)c(O)c2ccccc21	1.03	i	-3.8	i	i	i	.	.
Cc1sc2ncnc(N3CCC(C(=O)Nc4ccccc4C(C)(C)C)CC3)c2c1C	0.46	i	-11.2	i	i	i	.	.
COc1cccc(NC(=O)CN(C)C(=O)c2cc(-c3ccccc3)nc3ccccc23)c1	0.02	i	-14.4	i	i	i	.	.
CCCCNC(=O)[C@H]1N2C(=O)c3c(ccc(OC)c3OC)C2SC1(C)C (stereo not given in full)	1.09	i	-4.0	i	i	i	.	.
C/C(=N\OCc1ccc(C#N)cc1)c1cc2ccccc2o1	0.21	i	-10.2	i	i	i	.	.
Cc1ccc(N2CC(C(=O)Nc3cccc(C(=O)NC4CC4)c3)CC2=O)cc1 (stereo not given)	.	.	.	i	.	.	.	.
S=c1[nH]nc(-c2ccc(Br)cc2)n1-c1ccc(Br)cc1	0.51	i	-7.2	-11.3*	i	i	74.7*	i
CN(C)c1ccc(C=c2c3cc([N+](=O)[O-])ccc3n3c2cc(-c2ccccc2)[n+]3C)cc1	.	.	.	i	.	.	.	.
COc1ccc(N(Cc2cc3cccc(C)c3[nH]c2=O)S(=O)(=O)c2ccc(OC)cc2)cc1	0.53	i	-4.2	i	i	i	.	.
C/C(=N\O)c1noc(C)c1C(=O)Nc1nccs1	1.56	i	-9.1	i	i	i	.	.
CC1CCCC(NC(=O)CN2C(=O)NC(c3ccccc3)(c3ccccc3)C2=O)C1C (stereo not given)	.	.	.	i	.	.	.	.
O=C(N/N=C/C1C(c2ccccc2)C1(Cl)Cl)c1cccc(Br)c1 (stereo not given)	1.65	-7.35*	-10.8	-13*	i	10*	114.7*	i
SMILES	Kir21 block	KCNK9 inh	hERG protect	KCNK3 inh	KCNQ1 act	KCNQ1 block	KCNK3 confirm	KCNK3 noninduced
CCCN(CCC)C(=O)C1CCN(c2ccc(S(=O)(=O)N3CCOCC3)cc2[N+](=O)[O-])CC1	-0.46	i	-8.4	i	i	i	.	.
O=C(Nc1ccccc1N1CCCCC1)c1cccc(OC(F)F)c1	-0.22	i	-7.9	-10.2*	i	i	116.7*	0.15*
CN(N=O)c1ccc(CC2CCc3ccccc32)cc1 (stereo not given)	.	.	.	i	.	.	.	.
O=C(Nc1ccc(Cl)cc1)N(Cc1cccs1)Cc1cccs1	-0.04	i	-4.3	-12.5*	i	i	129.7*	i
Cn1c(CSc2ccccc2)c(C#N)c2ccccc21	0.36	i	-1.8	-10.9*	i	i	105.0*	0.159*
O=C(COc1cccc2cccnc12)N/N=C/c1cccn1-c1ccc(F)cc1	0.05	i	-21.5	-8.71*	i	i	108.3*	i
COc1cc(C(=O)Nc2ccccc2N2CCCCC2)cc(OC)c1OC	0.16	i	-12.5	-10.2*	i	i	126.0*	0.117*
CC1(C)CC(=O)C=C(Nc2ccc(Cl)c(Br)c2)C1	-0.18	i	-4.4	-10.4*	i	i	114.0*	0.148*
CC1(C)C(=O)Nc2ccccc2N1C(=O)COc1cc(Cl)ccc1Cl	.	.	.	i	.	.	.	.
COc1ccc(C)cc1NC(=O)c1sc2ncnc(N3CCN(c4ccccn4)CC3)c2c1C	0.19	i	-3.5	-10.7*	i	i	115.7*	i
O=C(Cn1c(=O)c(=O)n(Cc2ccccc2)c2ccc(Cl)cc21)NCC1CCCO1 (stereo not given)	-0.01	i	-3.7	i	i	i	.	.
CCN1C(=O)C(CC(=O)Nc2ccc(OC)cc2)N(CCc2ccccc2)C1=S (stereo not given)	0.11	i	-21.8	-8.81*	i	i	113.3*	i
C/C(=N\Nc1ccc(Cl)c(C(=O)O)c1)c1ccc(N2CCOCC2)cc1	0.69	i	-13.4	i	i	i	.	.
COCCN(C(=S)Nc1cccc(C)c1)C(C)c1cccs1 (stereo not given)	0.04	i	-2.5	i	i	i	.	.
COc1cccc(CN(C)C(=O)c2ccccc2Sc2ccccc2C#N)c1OC	-1.41	i	-13.6	-8.74*	i	i	98.3*	i
O=C(Nc1ccc(Cl)cc1)c1cc(Br)ccc1OCC(=O)N1CCOCC1	-0.04	i	-3.3	-10.1*	i	i	111.7*	i
